# Source: ChEMBL document CHEMBL1629488, “Synthesis and biological evaluation of 2-(3',4',5'-trimethoxybenzoyl)-3-aryl/arylaminobenzo[b]thiophene derivatives as a novel class of antiproliferative agents” (Eur J Med Chem, 2010)
# Calls of active or inactive are those of the source. No cut-off for these calls is given here.
# How the values were obtained:
# HeLa [1] = test: Induction of apoptosis in human HeLa cells assessed as increase of Bax protein expression up to 2.5 uM after 24 to 48 hrs by Western blot analysis; type: functional, cell-based
# Method in brief: (§1)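 Treated cells washed twice in ice-cold PBS, lysed 30 min on ice, lysate cleared at 15000×g, 4 °C, 10 min; protein by BCA. 20 μg per lane on SDS-PAGE (7.5–15%), PVDF transfer, overnight block at 4 °C; primary antibodies 2 h at room temperature, peroxidase secondaries 60 min, ECL detection; β-actin loading control.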
# HeLa [2] = test: Induction of apoptosis in human HeLa cells assessed as caspase-3-mediated cleavage of PARP after 48 hrs by Western blot analysis; type: functional, cell-based; method in brief: as §1
# K562 = test: Antiproliferative activity against human K562 cells after 72 hrs by MTT assay; type: functional, cell-based; conditions: K562, 72 h
# HeLa [3] = test: Induction of apoptosis in human HeLa cells assessed as viable cells at 1.25 uM after 24 hrs using FITC-conjugated annexin V and propidium iodide staining by flow cytometry assay (RVb = 94.7 %); type: functional; conditions: read-out: Activity
# HeLa [4] = test: Cell cycle arrest in human HeLa cells assessed as accumulation at G2/M phase at 0.625 uM after 24 hrs using propidium iodide staining by flow cytometry relative to control; type: functional
# Method in brief: (§2)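 Exponentially growing cells (5 × 10^5) exposed to graded compound levels, 0.312 to 5 μM, for 24 or 48 h; collected, fixed in ice-cold 70% ethanol, treated with lysis buffer containing RNase A and 0.1% Triton X-100, stained with propidium iodide; DNA content read by flow cytometry. Mean ± SEM of two independent experiments.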
# HeLa [5] = test: Induction of apoptosis in human HeLa cells assessed as late apoptotic cells at 0.62 uM after 24 hrs using FITC-conjugated annexin V and propidium iodide staining by flow cytometry assay (RVb = 1.9 %); type: functional
# HeLa [6] = test: Induction of apoptosis in human HeLa cells assessed as caspase-3-mediated cleavage of PARP after 24 to 48 hrs; type: functional, cell-based; method in brief: as §1
# HeLa [7] = test: Induction of apoptosis in human HeLa cells assessed as viable cells at 2.5 uM after 24 hrs using FITC-conjugated annexin V and propidium iodide staining by flow cytometry assay (RVb = 94.7 %); type: functional; conditions: read-out: Activity
# HeLa [8] = test: Induction of apoptosis in human HeLa cells assessed as early apoptotic cells at 1.25 uM after 24 hrs using FITC-conjugated annexin V and propidium iodide staining by flow cytometry assay (RVb = 1.5 %); type: functional
# HeLa [9] = test: Antiproliferative activity against human HeLa cells assessed as cell viability after 72 hrs by MTT assay; type: functional, cell-based
# Method in brief: (§3)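 A549 and HeLa cells grown in DMEM with 10% FBS and penicillin/streptomycin. Plated at 8 × 10^3 cells/well and held 18 h at 37 °C in 5% CO2. Medium replaced with compound in complete medium at varied concentrations for 72 h at 37 °C, then MTT read.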
# A549 = test: Antiproliferative activity against human A549 cells after 72 hrs by MTT assay; type: functional, cell-based; conditions: A549, 72 h; method in brief: as §3
# HeLa [10] = test: Cell cycle arrest in human HeLa cells assessed as reduction of cells at G1 phase at 1.25 uM after 24 hrs using propidium iodide staining by flow cytometry; type: functional, cell-based; method in brief: as §2
# HeLa [11] = test: Induction of apoptosis in human HeLa cells assessed as viable cells at 0.62 uM after 24 hrs using FITC-conjugated annexin V and propidium iodide staining by flow cytometry assay (RVb = 94.7 %); type: functional; conditions: read-out: Activity
# HeLa [12] = test: Induction of apoptosis in human HeLa cells assessed as necrotic cells at 0.62 uM after 24 hrs using FITC-conjugated annexin V and propidium iodide staining by flow cytometry assay (RVb = 1.9 %); type: functional
# Jurkat [13] = test: Antiproliferative activity against human Jurkat cells after 72 hrs by MTT assay; type: functional, cell-based
# HeLa [14] = test: Induction of apoptosis in human HeLa cells assessed as late apoptotic cells at 2.5 uM after 24 hrs using FITC-conjugated annexin V and propidium iodide staining by flow cytometry assay (RVb = 1.9 %); type: functional
# HeLa [15] = test: Upregulation of cyclin B1 protein expression in human HeLa cells after 24 to 48 hrs by Western blot analysis; type: functional, cell-based; method in brief: as §1
# HeLa [16] = test: Cell cycle arrest in human HeLa cells assessed as accumulation at G2/M phase at 1.25 uM after 24 hrs using propidium iodide staining by flow cytometry relative to control; type: functional; method in brief: as §2
# HeLa [17] = test: Induction of apoptosis in human HeLa cells assessed as caspase-3-mediated cleavage of PARP at 0.625 to 2.5 uM; type: functional, cell-based; conditions: TDE = time-dependent effect; method in brief: as §1
# HeLa [18] = test: Cell cycle arrest in human HeLa cells assessed as hypodiploid peak at sub-G1 phase at 0.312 to 5 uM uM after 48 hrs using propidium iodide staining by flow cytometry; type: functional, cell-based; method in brief: as §2
# HeLa [19] = test: Induction of apoptosis in human HeLa cells assessed as viable cells at 5 uM after 24 hrs using FITC-conjugated annexin V and propidium iodide staining by flow cytometry assay (RVb = 94.7 %); type: functional; conditions: read-out: Activity
# HeLa [20] = test: Induction of apoptosis in human HeLa cells assessed as loss of mitochondrial membrane potential at 0.625 to 2.5 uM using Rho123 staining by flow cytometry; type: functional, cell-based; conditions: TDE = time-dependent effect
# Method in brief: (§4)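 After 24 or 48 h exposure, HeLa cells were pelleted, resuspended in HBSS with 0.1 μM rhodamine 123, held 20 min at 37 °C, spun and resuspended in HBSS; fluorescence read by flow cytometry. Mean ± S.E.M. of 3 independent experiments.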
# HeLa [21] = test: Induction of apoptosis in human HeLa cells assessed as early apoptotic cells at 0.62 uM after 24 hrs using FITC-conjugated annexin V and propidium iodide staining by flow cytometry assay (RVb = 1.5 %); type: functional
# Jurkat [22] = test: Cell cycle arrest in human Jurkat cells assessed as accumulation at G1 phase at 1.25 uM after 24 hrs using propidium iodide staining by flow cytometry relative to control; type: functional; method in brief: as §2
# HeLa [23] = test: Induction of apoptosis in human HeLa cells assessed as late apoptotic cells at 5 uM after 24 hrs using FITC-conjugated annexin V and propidium iodide staining by flow cytometry assay (RVb = 1.9 %); type: functional
# HeLa [24] = test: Induction of apoptosis in human HeLa cells assessed as loss of mitochondrial membrane potential after 24 to 48 hrs using Rho123 staining by flow cytometry; type: functional, cell-based; method in brief: as §4
# HeLa [25] = test: Upregulation of p53 protein expression in human HeLa cells at up to 2.5 uM after 24 to 48 hrs by Western blot analysis; type: functional, cell-based; method in brief: as §1
# HeLa [26] = test: Cell cycle arrest in human HeLa cells assessed as reduction of cells at S phase at 1.25 uM after 24 hrs using propidium iodide staining by flow cytometry; type: functional, cell-based; method in brief: as §2
# HeLa [27] = test: Induction of apoptosis in human HeLa cells assessed as caspase-3-mediated cleavage of PARP after 24 hrs by Western blot analysis; type: functional, cell-based; method in brief: as §1
# [28] = Inhibition of tubulin polymerization after 20 mins by turbidimetry
# HeLa [29] = test: Induction of apoptosis in human HeLa cells assessed as late apoptotic cells at 1.25 uM after 24 hrs using FITC-conjugated annexin V and propidium iodide staining by flow cytometry assay (RVb = 1.9 %); type: functional
# HeLa [30] = test: Induction of apoptosis in human HeLa cells assessed as early apoptotic cells at 5 uM after 24 hrs using FITC-conjugated annexin V and propidium iodide staining by flow cytometry assay (RVb = 1.5 %); type: functional
smiles,measurement,setting,value
CCOc1ccc(Nc2c(C(=O)c3cc(OC)c(OC)c(OC)c3)sc3ccccc23)cc1,Activity,HeLa [1],inactive
same,Activity,HeLa [2],Active
same,IC50,K562,200 nM
same,viability at 1.25 µM,HeLa [3],63.7%
same,Activity,HeLa [4],52%
same,Activity,HeLa [5],14.4%
same,Activity,HeLa [6],Dose-dependent effect
same,viability at 2.5 µM,HeLa [7],49.4%
same,Activity,HeLa [8],6.8%
same,IC50,HeLa [9],700 nM
same,IC50,A549,1400 nM
same,Activity,HeLa [10],Active
same,viability at 0.62 µM,HeLa [11],64.9%
same,Activity,HeLa [12],15.5%
same,IC50,Jurkat [13],300 nM
same,Activity,HeLa [14],24.9%
same,Activity,HeLa [15],Dose-dependent effect
same,Activity,HeLa [16],85%
same,Activity,HeLa [17],tde
same,Activity,HeLa [18],Active
same,viability at 5 µM,HeLa [19],49.9%
same,Activity,HeLa [20],tde
same,Activity,HeLa [21],5.2%
same,Activity,Jurkat [22],10%
same,Activity,HeLa [23],25.4%
same,Activity,HeLa [24],Dose-dependent effect
same,Activity,HeLa [25],inactive
same,Activity,HeLa [26],Active
same,Activity,HeLa [27],Active
same,IC50,[28],7200 nM
same,Activity,HeLa [29],16%
same,Activity,HeLa [30],7.2%
